Results as given in ChEMBL document CHEMBL1151227, “Hyperjovinols A and B: Two new phloroglucinol derivatives from Hypericum jovis with antioxidant activity in cell cultures” (J Nat Prod, 2004).

Legend:
[1] = Cytotoxicity against human skin fibroblasts assessed as cell viability by trypan blue exclusion assay relative to control; assay type: cell-based; conditions: fibroblast
Method in brief: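 Normal human skin fibroblasts (lab-derived) grown in MEM with 10% FBS to confluency, then exposed to compounds (diluted from DMSO into medium) for 4 h. Viability was judged against untreated cells by Trypan Blue exclusion, with microscopic inspection for cytotoxicity.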

[2] = system: Fibroblast; assay: Inhibition of endogenous ROS production in human skin fibroblast assessed as DCF-fluorescence at 100 uM after 4 hrs by DCFH-DA assay relative to control; design: scale not given: the % may be the effect or the level left
[3] = system: Fibroblast; assay: Inhibition of endogenous ROS production in human skin fibroblast assessed as DCF-fluorescence at 10 uM after 4 hrs by DCFH-DA assay relative to control; design: scale not given: the % may be the effect or the level left

Row | Compound | Activity [1] | Activity [2] [%] | Activity [3] [%]
1 | CC(C)=CCCC1(C)CCc2c(O)cc(O)c(C(=O)C(C)C)c2O1 (stereo not given) | Non-toxic | 73 | 81.5
2 | CC(C)=CCCC1(C)CCc2c(cc(O)c(C(=O)C(C)C)c2O)O1 (stereo not given) | Non-toxic | 62.4 | 94.1
3 | CC(C)=CCC/C(C)=C/COc1cc(O)c(C(=O)C(C)C)c(O)c1 | Non-toxic | 61.5 | 92.2
4 | CC(C)=CCC/C(C)=C/Cc1c(O)cc(O)c(C(=O)C(C)C)c1O | Non-toxic | 50.8 | 79.4
5 | CC(C)=CCCC(C)(O)CCc1c(O)cc(O)c(C(=O)C(C)C)c1O (stereo not given) [HYPERJOVINOL A] | Non-toxic | 49.2 | 76.1
6 | CC(C)C(=O)c1c(O)cc2c(c1O)C[C@@H]1C(C)(C)CCC[C@@]1(C)O2 [HYPERJOVINOL B] | Non-toxic | 57.1 | 89.7
7 | Cc1c(C)c2c(c(C)c1O)CCC(C)(C(=O)O)O2 (stereo not given) [TROLOX] | – | 55.2 | 81.4
